ChEMBL document CHEMBL1649084, “Novel trisubstituted benzimidazoles, targeting Mtb FtsZ, as a new class of antitubercular agents” (J Med Chem, 2011)
Converted amounts (≈) assume the structure as drawn.

Legend:
[1] = test system: Mycobacterium tuberculosis; assay: Antimycobacterial activity against Mycobacterium tuberculosis H37Rv after 24 hrs by microplate Alamar Blue assay; assay type: functional
Method in brief: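 MIC99 by microplate Alamar Blue: DMSO stocks serially diluted 2-fold in 96-well plates; Mtb grown in 7H9 + 10% OADC + 0.05% Tween-80, used at mid-log phase, added to OD600 0.005; 6 days at 37 °C, then AlamarBlue added and a further 24 h at 37 °C; read by colour change; triplicate.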

Vero = assay: Cytotoxicity against african green monkey Vero cells after 3 days by Alamar Blue assay; assay type: cell-based; settings: chlorocebus sabaeus, 72 h
[2] = test system: Mycobacterium tuberculosis; assay: Antimycobacterial activity against Mycobacterium tuberculosis H37Rv W210 after 24 hrs by microplate Alamar Blue assay; assay type: functional
[3] = test system: Mycobacterium tuberculosis; assay: Antimycobacterial activity against Mycobacterium tuberculosis H37Rv NHN382 after 24 hrs by microplate Alamar Blue assay; assay type: functional
[4] = molecular target: T1, Cell division protein FtsZ (Mycobacterium tuberculosis, UniProt P9WN95); assay: (§1) Inhibition of Mycobacterium tuberculosis FtsZ polymerization
T1 sequence (P9WN95 whole entry): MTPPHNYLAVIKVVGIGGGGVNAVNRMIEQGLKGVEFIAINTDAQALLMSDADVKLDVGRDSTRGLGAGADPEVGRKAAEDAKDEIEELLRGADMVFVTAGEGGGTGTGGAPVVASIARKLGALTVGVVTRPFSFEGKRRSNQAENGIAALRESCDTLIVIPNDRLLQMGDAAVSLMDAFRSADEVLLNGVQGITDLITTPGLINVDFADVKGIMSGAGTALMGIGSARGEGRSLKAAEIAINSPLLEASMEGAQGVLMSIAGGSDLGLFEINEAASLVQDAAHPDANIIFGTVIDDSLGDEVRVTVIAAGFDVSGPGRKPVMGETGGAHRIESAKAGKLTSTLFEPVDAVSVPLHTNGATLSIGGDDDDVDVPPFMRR
Method in brief: (§2)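 90° light scattering at 30 °C, excitation/emission 400 nm. Inhibitor at various concentrations preincubated in 50 mM MES, 5 mM MgCl2, 50 mM KCl, pH 6.5 to baseline. Mtb FtsZ (15 μM) then added; polymerization started with 5 mM GTP (20 μL into 1,000 μL final); monitored 30-60 min. DMSO-matched controls.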

[5] = molecular target: T2, Cell division protein FtsZ (Mycobacterium tuberculosis) (UniProt P9WN95); assay: as §1; method in brief: as §2
T2 sequence (whole entry): T1 sequence (P9WN95 whole entry)

Row | Structure (SMILES) | MIC99 [1] | Cytotoxic concentration (Vero) | MIC99 [2] | MIC99 [3] | other results
1 | CCCOC(=O)Nc1cc2nc(C3CCCCC3)[nH]c2cc1N(CC)CC | 4.3 µM (≈ 1.6 µg/mL) | > 400 µM | – | – | –
2 | O=C(Nc1cc2nc(C3CCCCC3)[nH]c2cc1N1CCCC1)OCc1ccccc1 | – | > 200 µM | 3.7 µM (≈ 1.55 µg/mL) | 3.7 µM (≈ 1.55 µg/mL) | –
3 | CCN(CC)c1cc2[nH]c(C3CCCCC3)nc2cc1NC(=O)OCc1ccccc1 | 3.8 µM (≈ 1.6 µg/mL) | > 400 µM | – | – | –
4 | CCCCOC(=O)Nc1cc2nc(C3CCCCC3)[nH]c2cc1N1CCCC1 | – | > 200 µM | 1 µM (≈ 0.385 µg/mL) | 1 µM (≈ 0.385 µg/mL) | –
5 | CCN(CC)c1cc2[nH]c(C3CCCCC3)nc2cc1NC(=O)c1ccc(C)cc1 | 15.1 µM (≈ 6.11 µg/mL) | > 400 µM | – | – | –
6 | CCN(CC)c1cc2[nH]c(C3CCCCC3)nc2cc1NC(=O)c1ccccc1 | 7.9 µM (≈ 3.09 µg/mL) | > 400 µM | – | – | IC50 [4]: 6.21 µM; Activity [5]: Dose-dependent effect
7 | CCOC(=O)Nc1cc(NC(C)=O)c2[nH]c(-c3ccccc3)nc2c1 | – | > 200 µM | – | 2.3 µM (≈ 0.778 µg/mL) | MIC99 ([2]; Mycobacterium tuberculosis, H37Rv W210, 24 h, read-out: MIC99): 4.6 µM (≈ 1.56 µg/mL)
8 | C=CCCOC(=O)Nc1cc2nc(C3CCCCC3)[nH]c2cc1N(CC)CC | – | > 400 µM | 4.2 µM (≈ 1.62 µg/mL) | 4.2 µM (≈ 1.62 µg/mL) | –
9 | CCN(CC)c1cc2[nH]c(C3CCCCC3)nc2cc1NC(=O)c1ccc(Cl)cc1 | 14.1 µM (≈ 5.99 µg/mL) | > 400 µM | – | – | –
10 | CCN(CC)c1cc2[nH]c(C3CCCCC3)nc2cc1NC(=O)c1ccc(OC)cc1 | 7.4 µM (≈ 3.11 µg/mL) | > 400 µM | – | – | –
11 | CCCCOC(=O)Nc1cc2nc(C3CCCCC3)[nH]c2cc1N(CC)CC | – | > 400 µM | 4 µM (≈ 1.55 µg/mL) | – | MIC99 ([3]; Mycobacterium tuberculosis, H37Rv NHN382, 24 h, read-out: MIC99): 2 µM (≈ 0.773 µg/mL); IC50 [4]: 7.69 µM
